Activity calls are given as the source filed them. The calls are words filed in the database; no cut-off is given here.
Key:
A-375 [1] = experiment: Cytotoxicity against human A375 cells expressing p53 wild type assessed as cell viability at 1 uM after 24 hrs by MTT assay; format: functional; settings: A-375, 24 h, read-out: Activity
How it was run: (§1)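 Cells were exposed to compound at 1 µM for 24 h, then growth and viability were read by MTT assay. Media: A375 in DMEM; RPMI7951 and MCF-7 in MEM; A549 in RPMI1640; H1299 in DMEM-F12; all with 10% FCS and penicillin/streptomycin, at 37 °C and 5% CO2. Fibroblasts came from adult foreskin. DMSO stocks were 10 mM.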

[2] = Cytotoxicity against human RPMI7951 cells expressing p53 mutant assessed as cell viability at 1 uM after 24 hrs by MTT assay; format: functional; settings: RPMI-7951, 24 h, read-out: Activity; how it was run: as §1
MCF7 = experiment: Cytotoxicity against human MCF7 cells expressing p53 wild type assessed as cell viability at 1 uM after 24 hrs by MTT assay; format: functional; settings: MCF7, 24 h, read-out: Activity; how it was run: as §1
A549 = experiment: Cytotoxicity against human A549 cells assessed as cell viability at 1 uM after 24 hrs by MTT assay; format: functional; settings: A549, 24 h, read-out: Activity; how it was run: as §1
[3] = Cytotoxicity against p53 knockout human H1299 cells assessed as cell viability at 1 uM after 24 hrs by MTT assay; format: functional; settings: NCI-H1299, 24 h, read-out: Activity; how it was run: as §1
[4] = Cytotoxicity against human fibroblast cells expressing p53 wild type assessed as cell viability at 1 uM after 24 hrs by MTT assay; format: cell-based; settings: read-out: Activity; how it was run: as §1
A-375 [5] = experiment: Induction of apoptosis in human A375 cells expressing p53 wild type assessed as increase in p53 levels at 0.5 uM after 24 hrs by western blot analysis; format: functional, cell-based
How it was run: (§2)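 A375 cells were exposed to 0.5 µM for 24 h, and lysates were immunoblotted with specific antibodies (p53, Cdc25c, p-Chk1, Bcl-xL, PARP, caspase-3). GAPDH served as loading control. Three independent experiments.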

A-375 [6] = experiment: Induction of apoptosis in human A375 cells expressing p53 wild type assessed as decrease in Bcl-xl levels at 0.5 uM after 24 hrs by western blot analysis; format: functional, cell-based; how it was run: as §2
A-375 [7] = experiment: Induction of apoptosis in human A375 cells expressing p53 wild type assessed as increase in cleaved caspase-3 levels at 0.5 uM after 24 hrs by western blot analysis; format: functional, cell-based; how it was run: as §2
A-375 [8] = experiment: Induction of apoptosis in human A375 cells expressing p53 wild type assessed as increase in cleaved PARP levels at 0.5 uM after 24 hrs by western blot analysis; format: functional, cell-based; how it was run: as §2

| SMILES | viability at 1 µM (A-375 [1]) | viability at 1 µM [2] | viability at 1 µM (MCF7) | viability at 1 µM (A549) | viability at 1 µM [3] | viability at 24 h, 1 µM [4] | Activity (A-375 [5]) | Activity (A-375 [6]) | Activity (A-375 [7]) | Activity (A-375 [8]) |
| --- | --- | --- | --- | --- | --- | --- | --- | --- | --- | --- |
| COc1cc2c(cc1OCCCNC(=O)c1cc(OC)c(OC)c(OC)c1)N=C[C@@H]1CCCN1C2=O | 82.6% | 97.7% | 94.6% | 96.1% | 96.4% | 101% | – | – | – | – |
| COc1cc2c(cc1OCCCCCNC(=O)c1cc(OC)c(OC)c(OC)c1)N=C[C@@H]1CCCN1C2=O | 74.7% | 111% | 101% | 96.8% | 96.9% | 98.7% | – | – | – | – |
| COc1cc2c(cc1OCCCCCCOc1cc(OC)c(OC)c(OC)c1)N=C[C@@H]1CCCN1C2=O | 84.8% | 55.9% | 79% | 101% | 90.2% | 93.4% | Active | Active | Active | Active |
| COc1cc2c(cc1OCCCCCCNC(=O)c1cc(OC)c(OC)c(OC)c1)N=C[C@@H]1CCCN1C2=O | 86.5% | 69.6% | 95.4% | 101% | 92.4% | 94.9% | – | – | – | – |
